Activity calls are given as the source filed them. No cut-off for these calls is given here.
Tests used:
[1] = Solubility of compound in 0.1% DMSO by light microscopy; type: physicochemical
How it was run: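 Compounds taken up in aqueous 5% DMSO, diluted in RPMI to 10 µM (final DMSO 0.1%), and inspected by light microscopy for crystal formation.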

RAW264.7 [2] = assay: Cytotoxicity against […] RAW264.7 cells assessed as reduction in cell viability at 10 uM incubated for 48 hrs by resazurin staining based assay; details: raw264.7, 48 h
How it was run: (§1)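 RAW 264.7 macrophages treated 48 h with compound in RPMI (final DMSO 0.1%); survival measured by resazurin viability assay. Screening at 10 µM, IC50 range 1–80 µM. Controls amphotericin B 3.125 µg/mL and 0.1% DMSO; three independent experiments in internal quadruplicate.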

Leishmania braziliensis [3] = assay: Antileishmanial activity against Leishmania braziliensis MHOM/BR/75/M2904 promastigotes assessed as reduction in cell viability at 10 uM incubated for 48 hrs by resazurin staining based assay; type: functional, organism-based
How it was run: (§2)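 Log-phase promastigotes exposed 48 h to compound in RPMI (final DMSO 0.1%); survival read by resazurin relative to DMSO. Screening at 10 µM; IC50 runs at 1–80 µM. Amphotericin B 3.125 µg/mL and 0.1% DMSO as controls; quadruplicate wells, two or three independent experiments; significance by one-way ANOVA with Dunnett post-test.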

Leishmania braziliensis [4] = assay: Antileishmanial activity against Leishmania braziliensis MHOM/BR/75/M2904 amastigotes infected in […] cells assessed as cell viability at 10 uM incubated for 48 hrs by resazurin staining based assay (reference value: 10.71 %); type: functional
Leishmania braziliensis [5] = assay: Antileishmanial activity against Leishmania braziliensis MHOM/BR/75/M2904 amastigotes infected in […] cells assessed as cell viability at 80 uM incubated for 48 hrs by resazurin staining based assay (reference value: 10.71 %); type: functional
Leishmania braziliensis [6] = assay: Antileishmanial activity against Leishmania braziliensis MHOM/BR/75/M2904 amastigotes infected in […] cells assessed as cell viability at 40 uM incubated for 48 hrs by resazurin staining based assay (reference value: 10.71 %); type: functional
Leishmania braziliensis [7] = assay: Antileishmanial activity against Leishmania braziliensis MHOM/BR/75/M2904 amastigotes infected in […] cells assessed as cell viability at 30 uM incubated for 48 hrs by resazurin staining based assay (reference value: 10.71 %); type: functional
Leishmania braziliensis [8] = assay: Antileishmanial activity against Leishmania braziliensis MHOM/BR/75/M2904 amastigotes infected in […] cells assessed as cell viability at 20 uM incubated for 48 hrs by resazurin staining based assay (reference value: 10.71 %); type: functional
Leishmania braziliensis [9] = assay: Antileishmanial activity against Leishmania braziliensis MHOM/BR/75/M2904 amastigotes infected in […] cells assessed as cell viability at 5 uM incubated for 48 hrs by resazurin staining based assay (reference value: 10.71 %); type: functional
Leishmania braziliensis [10] = assay: Antileishmanial activity against Leishmania braziliensis MHOM/BR/75/M2904 amastigotes infected in […] cells assessed as cell viability at 2.5 uM incubated for 48 hrs by resazurin staining based assay (reference value: 10.71 %); type: functional
Leishmania braziliensis [11] = assay: Antileishmanial activity against Leishmania braziliensis MHOM/BR/75/M2904 promastigotes assessed as reduction in cell viability incubated for 48 hrs by resazurin staining based assay; type: functional, organism-based; details: MHOM/BR/75/M2904, 48 h; how it was run: as §2
RAW264.7 [12] = assay: Cytotoxicity against […] RAW264.7 cells assessed as reduction in cell viability incubated for 48 hrs by resazurin staining based assay; details: Mus musculus, RAW264.7, 48 h; how it was run: as §1
Leishmania braziliensis [13] = assay: Antileishmanial activity against Leishmania braziliensis MHOM/BR/75/M2904 amastigotes infected in […] cells assessed as reduction in cell viability incubated for 48 hrs by resazurin staining based assay; type: functional, organism-based; details: MHOM/BR/75/M2904, RAW264.7, 48 h
[14] = Selectivity index, ratio of IC50 of cytotoxicity against […] RAW264.7 cells to IC50 of antileishmanial activity against Leishmania braziliensis MHOM/BR/75/M2904 amastigotes infected in […] RAW264.7 cells; type: toxicity, cell-based; details: read-out: Ratio IC50
How it was run: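 Selectivity index from IC50 on RAW 264.7 macrophages over IC50 against intracellular amastigotes, both after 48 h by resazurin.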

Leishmania braziliensis [15] = assay: Cell cycle arrest in Leishmania braziliensis MHOM/BR/75/M2904 amastigotes infected in […] cells assessed as lobulated cell bodies incubated for 48 hrs by transmission electron microscopy; type: functional, organism-based
How it was run: (§3)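 Infected macrophage cultures treated with compound or DMSO control, then examined by transmission electron microscopy for parasite morphology within parasitophorous vacuoles (lobulation, multimembrane vesicles, chromatin fragments).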

Leishmania braziliensis [16] = assay: Induction of autophagy in Leishmania braziliensis MHOM/BR/75/M2904 amastigotes infected in […] RAW264.7 cells incubated for 48 hrs by transmission electron microscopy; type: functional, organism-based; how it was run: as §3
Leishmania braziliensis [17] = assay: Induction of apoptosis in Leishmania braziliensis MHOM/BR/75/M2904 amastigotes infected in […] RAW264.7 cells incubated for 48 hrs by transmission electron microscopy; type: functional, organism-based; how it was run: as §3
Leishmania braziliensis [18] = assay: Antileishmanial activity against Leishmania braziliensis MHOM/BR/75/M2904 amastigotes infected in […] cells assessed as cell viability at 1 uM incubated for 48 hrs by resazurin staining based assay (reference value: 10.71 %); type: functional
RAW264.7 [19] = assay: Cytotoxicity against […] RAW264.7 cells assessed as reduction in cell viability at 3.125 ug/ml incubated for 48 hrs by resazurin staining based assay; details: raw264.7, 48 h; how it was run: as §1

O=C(/C=C/c1ccc(Cl)cc1)Oc1ccc2c(c1)C(=O)OC2
solubility [1]: Insoluble

O=C(/C=C/c1ccccc1)OCCCc1cn(Cc2ccc(C(F)(F)F)cc2)nn1
Activity (RAW264.7 [2]): Non-Toxic
Activity (Leishmania braziliensis [3]): Active
Activity (Leishmania braziliensis [4]): 69.24%

COc1cc(/C=C/C(=O)Oc2ccc3c(c2)C(=O)OC3)cc(OC)c1OC
Activity (RAW264.7 [2]): Non-Toxic
Activity (Leishmania braziliensis [3]): Active
Activity (Leishmania braziliensis [4]): 64.46 - 80.47%
Activity (Leishmania braziliensis [5]): 35.51%
Activity (Leishmania braziliensis [6]): 46.33%
Activity (Leishmania braziliensis [7]): 47.12%
Activity (Leishmania braziliensis [8]): 19.71%
Activity (Leishmania braziliensis [9]): 79.72%
Activity (Leishmania braziliensis [10]): 74.54%
IC50 (Leishmania braziliensis [11]): 7.58 µM
IC50 (RAW264.7 [12]): > 80 µM
IC50 (Leishmania braziliensis [13]): 8.27 µM
selectivity ratio [14]: > 9.67
Activity (Leishmania braziliensis [15]): Active
Activity (Leishmania braziliensis [16]): Active
Activity (Leishmania braziliensis [17]): Active

O=C(/C=C/c1ccccc1)OCCCc1cn(Cc2ccc([N+](=O)[O-])cc2)nn1
Activity (RAW264.7 [2]): Non-Toxic
Activity (Leishmania braziliensis [3]): Active
Activity (Leishmania braziliensis [4]): 20.58%

O=C(/C=C/c1ccccc1)OCc1cn(Cc2ccc(I)cc2)nn1
solubility [1]: Insoluble

O=C(/C=C/c1ccccc1)OCc1cn(Cc2ccc(F)c(F)c2)nn1
Activity (RAW264.7 [2]): Non-Toxic
Activity (Leishmania braziliensis [3]): inactive
Activity (Leishmania braziliensis [4]): 68.6 - 86.32%
Activity (Leishmania braziliensis [6]): 72.41%
Activity (Leishmania braziliensis [7]): 95.13%
Activity (Leishmania braziliensis [8]): 79.77%
Activity (Leishmania braziliensis [9]): 98.18%
Activity (Leishmania braziliensis [10]): 83.08%
Activity (Leishmania braziliensis [18]): 85.4%
IC50 (Leishmania braziliensis [11]): 3.05 µM
IC50 (RAW264.7 [12]): > 80 µM

COc1ccc(Cn2cc(CCCOC(=O)/C=C/c3ccccc3)nn2)cc1
Activity (RAW264.7 [2]): Non-Toxic
Activity (Leishmania braziliensis [4]): 60.48%

O=C(/C=C/c1ccccc1)OCc1cn(Cc2ccc(F)cc2)nn1
Activity (RAW264.7 [2]): Non-Toxic
Activity (Leishmania braziliensis [3]): inactive
Activity (Leishmania braziliensis [4]): 59.1%

O=C(/C=C/c1ccccc1)OCc1cn(Cc2cc(Cl)ccc2Cl)nn1
Activity (RAW264.7 [2]): Non-Toxic
Activity (Leishmania braziliensis [3]): inactive
Activity (Leishmania braziliensis [4]): 78.98%

O=C(/C=C/c1ccccc1)OCCCc1cn(Cc2ccccc2F)nn1
Activity (RAW264.7 [2]): Non-Toxic
Activity (Leishmania braziliensis [4]): 19.67%

COc1ccc(/C=C/C(=O)Oc2ccc3c(c2)C(=O)OC3)cc1
solubility [1]: Insoluble

COc1ccc(Cn2cc(COC(=O)/C=C/c3ccccc3)nn2)cc1
Activity (RAW264.7 [2]): Non-Toxic
Activity (Leishmania braziliensis [3]): inactive
Activity (Leishmania braziliensis [4]): 76%

O=C(/C=C/c1ccccc1)OCCCc1cn(Cc2ccc(F)cc2)nn1
Activity (RAW264.7 [2]): Non-Toxic
Activity (Leishmania braziliensis [4]): 67.84%

O=C(/C=C/c1ccccc1)OCCCc1cn(Cc2ccc(Br)cc2)nn1
Activity (RAW264.7 [2]): Non-Toxic
Activity (Leishmania braziliensis [3]): Active
Activity (Leishmania braziliensis [4]): 45.1%

O=C(/C=C/c1ccccc1)OCc1cn(Cc2ccccc2Br)nn1
Activity (RAW264.7 [2]): Non-Toxic
Activity (Leishmania braziliensis [3]): inactive
Activity (Leishmania braziliensis [4]): 80.12%

O=C(/C=C/c1ccccc1)OCCCc1cn(Cc2cc(Cl)ccc2Cl)nn1
Activity (RAW264.7 [2]): Non-Toxic
Activity (Leishmania braziliensis [3]): Active
Activity (Leishmania braziliensis [4]): 45.74%

O=C(/C=C/c1ccccc1)OCc1cn(Cc2ccc([N+](=O)[O-])cc2)nn1
solubility [1]: Insoluble

O=C(/C=C/c1ccccc1)OCc1cn(Cc2ccc(Cl)cc2)nn1
solubility [1]: Insoluble

O=C(/C=C/c1ccccc1)OCCCc1cn(Cc2ccc(F)c(F)c2)nn1
Activity (RAW264.7 [2]): Non-Toxic
Activity (Leishmania braziliensis [4]): 47.85%

O=C(/C=C/c1ccccc1)OCCCc1cn(Cc2ccccc2Br)nn1
Activity (RAW264.7 [2]): Non-Toxic
Activity (Leishmania braziliensis [4]): 57.32%

O=C(/C=C/c1ccccc1)OCc1cn(Cc2ccccc2)nn1
Activity (RAW264.7 [2]): Non-Toxic
Activity (Leishmania braziliensis [3]): inactive
Activity (Leishmania braziliensis [4]): 19.91%

O=C(/C=C/c1ccc(F)cc1)Oc1ccc2c(c1)C(=O)OC2
Activity (RAW264.7 [2]): Non-Toxic
Activity (Leishmania braziliensis [3]): Active
Activity (Leishmania braziliensis [4]): 43.87%

O=C(/C=C/c1ccccc1)OCc1cn(Cc2c(Cl)cc(Cl)cc2Cl)nn1
Activity (RAW264.7 [2]): Non-Toxic
Activity (Leishmania braziliensis [3]): inactive
Activity (Leishmania braziliensis [4]): 70.38%

O=C(/C=C/c1ccc(Br)cc1)Oc1ccc2c(c1)C(=O)OC2
Activity (RAW264.7 [2]): Non-Toxic
Activity (Leishmania braziliensis [3]): Active
Activity (Leishmania braziliensis [4]): 50.14%

O=C(/C=C/c1ccc([N+](=O)[O-])cc1)Oc1ccc2c(c1)C(=O)OC2
Activity (RAW264.7 [2]): Non-Toxic
Activity (Leishmania braziliensis [4]): 59.54%

O=C(/C=C/c1ccccc1)OCCCc1cn(Cc2ccc(Cl)cc2)nn1
Activity (RAW264.7 [2]): Non-Toxic
Activity (Leishmania braziliensis [3]): Active
Activity (Leishmania braziliensis [4]): 49.01%

O=C(/C=C/c1ccccc1)OCc1cn(Cc2ccc(OC(F)(F)F)cc2)nn1
Activity (RAW264.7 [2]): Non-Toxic
Activity (Leishmania braziliensis [3]): inactive
Activity (Leishmania braziliensis [4]): 77.39%

C[C@@H]1[C@H](O)[C@@H](C)/C=C/C=C/C=C/C=C/C=C/C=C/C=C/[C@H](O[C@@H]2O[C@H](C)[C@@H](O)[C@H](N)[C@@H]2O)C[C@@H]2O[C@](O)(C[C@@H](O)C[C@@H](O)[C@H](O)CC[C@@H](O)C[C@@H](O)CC(=O)O[C@H]1C)C[C@H](O)[C@H]2C(=O)O [AMPHOTERICIN B]
Activity (RAW264.7 [19]): Non-Toxic
Activity (Leishmania braziliensis [4]): 98.25%

O=C(/C=C/c1ccccc1)OCc1cn(Cc2ccc(Br)cc2)nn1
solubility [1]: Insoluble

O=C(/C=C/c1ccccc1)OCCCc1cn(Cc2ccccc2)nn1
Activity (RAW264.7 [2]): Non-Toxic
Activity (Leishmania braziliensis [3]): Active
Activity (Leishmania braziliensis [4]): 39.73%

O=C(/C=C/c1ccccc1)OCCCc1cn(Cc2ccc(I)cc2)nn1
Activity (RAW264.7 [2]): Non-Toxic
Activity (Leishmania braziliensis [3]): Active
Activity (Leishmania braziliensis [4]): 52.07%

O=C(/C=C/c1ccccc1)OCCCc1cn(Cc2ccc(OC(F)(F)F)cc2)nn1
Activity (RAW264.7 [2]): Non-Toxic
Activity (Leishmania braziliensis [3]): Active
Activity (Leishmania braziliensis [4]): 65.84%

O=C(/C=C/c1ccccc1)OCc1cn(Cc2ccc(C(F)(F)F)cc2)nn1
solubility [1]: Insoluble
